Experimental data collected from several papers.
Target: Casein kinase I isoform delta (CSNK1D, Homo sapiens, UniProt P48730)

With `Nc1ncc(-c2nc(N3CCOCC3)nc(N3CCOCC3)n2)c(C(F)F)n1` the remaining binding was 90% (binding; competition with immobilised ligand; 10 µM).
`COc1ncccc1-c1cnn2ccc(N3CCN(C(=O)OC(C)C)CC3)nc12` has a remaining binding of 85% (binding; competition with immobilised ligand; 1 µM).
`CC(C)(C)c1cc(C=C(C#N)C#N)cc(Br)c1O` gave a remaining activity of 85.5% (enzyme activity; inhibitor; 0.5 µM).
For `Cn1cc(-c2cc(F)cc(N3CCn4c(cc5c4CCCC5)C3=O)c2CO)cc(Nc2ccc(N3CCN(C4COC4)CC3)cn2)c1=O`, the inhibition was 6% (enzyme activity; inhibitor; 0.1 µM).
`Cn1cncc1[C@@](O)(COc1ccc(C#N)cc1-c1ccc(OC(F)(F)F)cc1)c1ccc(C#N)cc1` has a remaining binding of 94% (cell-free assay; competition with immobilised ligand; 1 µM).
`Cc1nn(C)cc1-c1nc2c(N3CCN(Cc4ccc(Cl)cc4)CC3)c(Cl)cnc2[nH]1` has a remaining binding of 100% (binding; competition with immobilised ligand; 1 µM).
`O=c1[nH]c2ccccc2n1C1CCN(Cc2ccc(-c3[nH]c4cc5ncnc5cc4nc3-c3ccccc3)cc2)CC1` gave a remaining signal of 100% (cell-free assay; 0.5 µM).
The inhibition of `Cn1cc(-c2cccc(N3CCc4c(sc5c4CC(C)(C)C5)C3=O)c2CO)cc(Nc2ccncn2)c1=O` is reported as 0% (enzyme activity; inhibitor; 1 µM).
